Values belong to the molecule of their own block, whether it stands above or below them.
How the values were obtained:
Rattus norvegicus [1] = species on record: Rattus norvegicus; assay: T/C value of compound was measured in rats which are untreated with phenobarbital (PB); format: functional
How it was run: (§1)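 Rats were given water (untreated) or 0.1% sodium phenobarbital drinking solution (PB-treated) for 8 days, then fasted overnight. Agent 1.25 mmol/kg ip, then ethanol 2.0 g/kg ip 1 h later; killed 1 h after ethanol. Blood acetaldehyde by head-space GC. The value is treated/saline-control blood acetaldehyde within the same pretreatment group.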

Rattus norvegicus [2] = species on record: Rattus norvegicus; assay: Blood AcH level of compound was measured in rats which are treated with phenobarbital (PB); format: functional
How it was run: (§2)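 Male Sprague–Dawley rats kept 8 days on water (untreated) or 0.1% sodium phenobarbital solution (PB-treated), then fasted overnight. Test agent given at 1.25 mmol/kg ip 2 h before sacrifice, with ethanol at 2.0 g/kg ip 1 h later; saline controls. Cardiac blood was collected into 5 mM sodium azide and frozen, then acetaldehyde was read by head-space GC. Mean ± SE.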

[3] = biological target: T1, Aldehyde dehydrogenase 1A1 (Rattus norvegicus) (UniProt P51647); assay: Percent inhibition of the enzyme […] was measured in rats which are treated with phenobarbital (PB); conditions: concentration not given here
T1 sequence (whole entry): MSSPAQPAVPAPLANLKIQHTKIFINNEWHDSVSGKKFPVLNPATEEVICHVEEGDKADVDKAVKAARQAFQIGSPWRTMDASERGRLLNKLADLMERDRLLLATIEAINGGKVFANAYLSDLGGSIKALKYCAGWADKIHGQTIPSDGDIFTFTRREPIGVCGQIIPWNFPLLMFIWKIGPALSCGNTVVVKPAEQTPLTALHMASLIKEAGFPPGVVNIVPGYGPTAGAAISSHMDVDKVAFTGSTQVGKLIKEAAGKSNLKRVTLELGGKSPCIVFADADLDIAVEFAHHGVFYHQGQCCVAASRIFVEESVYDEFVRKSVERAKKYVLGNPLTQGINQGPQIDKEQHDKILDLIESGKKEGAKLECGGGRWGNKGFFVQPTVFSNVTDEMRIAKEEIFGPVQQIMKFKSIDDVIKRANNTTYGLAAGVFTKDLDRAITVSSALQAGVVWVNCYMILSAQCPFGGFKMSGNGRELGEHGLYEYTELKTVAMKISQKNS
How it was run: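 Male Sprague–Dawley rats pretreated 8 days with 0.1% sodium phenobarbital in drinking water, then fasted overnight. They received 1.25 mmol/kg ip 2 h before sacrifice and ethanol 2.0 g/kg ip at 1 h. Liver mitochondrial low-Km aldehyde dehydrogenase activity (nmol acetaldehyde oxidized/min/mg protein, Lowry protein) was compared with saline controls as % inhibition.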

Rattus norvegicus [4] = species on record: Rattus norvegicus; assay: Blood AcH level of compound was measured in rats which are untreated with phenobarbital (PB); format: functional; how it was run: as §2
Rattus norvegicus [5] = species on record: Rattus norvegicus; assay: T/C value of compound was measured in rats which are treated with phenobarbital (PB); format: functional; how it was run: as §1
Rattus norvegicus [6] = species on record: Rattus norvegicus; assay: The enzymatic formation of propionaldehyde from compound on inhibition with rat liver microsomes in the presence of an NADPH (treated with phenobarbital (PB)); format: functional
How it was run: (§3)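 Liver microsomes (100000g pellet, KCl-washed) from PB-treated or naive rats, equivalent to 500 mg liver per flask. Incubated 30 min at 37 °C with 3 mM compound, pH 7.4 phosphate, NADP+ 2.0 mM, glucose 6-phosphate 2.5 mM, G6PDH, MgCl2, nicotinamide, and 30 mM semicarbazide. Six flasks were pooled, acidified with HClO4, and propiolaldehyde read by head-space GC from 3–5 determinations.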

Rattus norvegicus [7] = species on record: Rattus norvegicus; assay: The enzymatic formation of propionaldehyde from compound on inhibition with rat liver microsomes in the presence of an NADPH (untreated with phenobarbital (PB)); format: functional; how it was run: as §3

inhibition [3]: 44%
SMILES: C#CC(OC)OC
T/C (Rattus norvegicus [1]): 0.95
Blood AcH (Rattus norvegicus [2]): 24.1 µM
Blood AcH (Rattus norvegicus [4]): 10.6 µM
T/C (Rattus norvegicus [5]): 3.17
Propioaldehyde generated (Rattus norvegicus [6]): 0.05 µmol

SMILES: C#CCNCc1ccccc1 [N-BENZYLPROPARGYLAMINE]
T/C (Rattus norvegicus [1]): 18.3
Blood AcH (Rattus norvegicus [2]): 382 µM
Blood AcH (Rattus norvegicus [4]): 203 µM
T/C (Rattus norvegicus [5]): 50.3
Propioaldehyde generated (Rattus norvegicus [6]): 1.16 µmol
Propioaldehyde generated (Rattus norvegicus [7]): 0.2 µmol

SMILES: C#CCOC(C)(C)C
T/C (Rattus norvegicus [1]): 1.77
Blood AcH (Rattus norvegicus [2]): 13.5 µM
Blood AcH (Rattus norvegicus [4]): 19.6 µM
T/C (Rattus norvegicus [5]): 1.78
Propioaldehyde generated (Rattus norvegicus [6]): 0.22 µmol

SMILES: C#CCN(C)Cc1ccccc1 [PARGYLINE]
T/C (Rattus norvegicus [1]): 20.2
Blood AcH (Rattus norvegicus [2]): 247 µM
Blood AcH (Rattus norvegicus [4]): 224 µM
T/C (Rattus norvegicus [5]): 32.5
Propioaldehyde generated (Rattus norvegicus [6]): 2.58 µmol
Propioaldehyde generated (Rattus norvegicus [7]): 0.61 µmol

SMILES: C#CCOC
T/C (Rattus norvegicus [1]): 0.95
Blood AcH (Rattus norvegicus [4]): 10.6 µM
T/C (Rattus norvegicus [5]): 1.1
Propioaldehyde generated (Rattus norvegicus [6]): 0.05 µmol

SMILES: C#CCN(CC#C)CC#C
T/C (Rattus norvegicus [1]): 1.4
Blood AcH (Rattus norvegicus [2]): 144 µM
Blood AcH (Rattus norvegicus [4]): 15.4 µM
T/C (Rattus norvegicus [5]): 19
Propioaldehyde generated (Rattus norvegicus [6]): 3.5 µmol
Propioaldehyde generated (Rattus norvegicus [7]): 0.25 µmol

From ChEMBL document CHEMBL1121456, “Metabolic depropargylation and its relationship to aldehyde dehydrogenase inhibition in vivo” (1980)
